ChEMBL document CHEMBL4393670 (J Med Chem, 2019)
Activity calls are given as the source filed them. No cut-off for these calls is given here. Residues, ends and D or L forms follow the SMILES beside them. *: point of attachment. Cbz = O=C(OCc1ccccc1)*; Boc = CC(C)(C)OC(=O)*; OBn = c1ccc(CO*)cc1; OtBu = CC(C)(C)O*

What was measured:
[1] = Selectivity ratio of IC50 for human NCI-H727 cells to IC50 for human NCI-H23 cells; assay type: functional
NCI-H23 = assay: Cytotoxicity against human NCI-H23 cells after 72 hrs by CellTiter 96 AQueous one solution cell proliferation assay; assay type: functional, cell-based; settings: NCI-H23, 72 h
In short: (§1)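 Cells in RPMI1640 with 10% FBS; H23 plated at 5000, H727, RPMI8226 and the Cfz-resistant subline at 10 000 cells/well. Resistant subline adapted to stepwise Cfz up to 80 nM over ~6 months, kept in 80 nM, then Cfz-free ~1 week before testing.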

NCI-H727 [2] = assay: Cytotoxicity against human NCI-H727 cells after 72 hrs by CellTiter 96 AQueous one solution cell proliferation assay; assay type: functional, cell-based; settings: NCI-H727, 72 h; in short: as §1
[3] = Cytotoxicity against human RPMI8226/Cfzr cells after 72 hrs by CellTiter 96 AQueous one solution cell proliferation assay; assay type: functional, cell-based; settings: RPMI-8226, 72 h; in short: as §1
[4] = Selectivity ratio of IC50 for human RPMI8226/Cfzr cells to IC50 for human RPMI8226 cells; assay type: functional
RPMI-8226 = assay: Cytotoxicity against human RPMI8226 cells after 72 hrs by CellTiter 96 AQueous one solution cell proliferation assay; assay type: functional, cell-based; settings: RPMI-8226, 72 h; in short: as §1
[5] = target: T1, Proteasome Macropain subunit MB1 (Homo sapiens, UniProt P28074); assay: Inhibition of 20S proteasome beta5 subunit in human RPMI8226 cell lysate using Suc-LLVY-AMC as substrate pretreated for 1 hr followed by substrate addition and measured at 1 min interval by fluorescence assay; assay type: subcellular
T1 sequence (P28074 whole entry): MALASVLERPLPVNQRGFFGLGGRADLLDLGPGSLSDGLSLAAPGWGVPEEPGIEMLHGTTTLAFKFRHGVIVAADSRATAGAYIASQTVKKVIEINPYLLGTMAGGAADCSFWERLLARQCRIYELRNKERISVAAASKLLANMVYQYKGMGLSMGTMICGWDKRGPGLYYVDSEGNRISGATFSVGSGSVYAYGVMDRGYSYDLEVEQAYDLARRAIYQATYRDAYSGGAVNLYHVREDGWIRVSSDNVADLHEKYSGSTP

Homo sapiens [6] = species on record: Homo sapiens; assay: Cytotoxicity against human Btz-resistant multiple myeloma cells at 10 uM after 48 hrs by CellTiter Glo luminescent cell viability assay
Homo sapiens [7] = species on record: Homo sapiens; assay: Cytotoxicity against human multiple myeloma cells at 10 uM after 48 hrs by CellTiter Glo luminescent cell viability assay
[8] = target: ATP-dependent translocase ABCB1 (Homo sapiens, UniProt P08183); assay: Inhibition of P-gp in human RPMI8226/Cfzr cells assessed as potentiation of carfilzomib-induced cytotoxicity at 7.5 uM measured after 72 hrs by CellTiter 96 AQueous one solution cell proliferation assay; assay type: cell-based
ATP-dependent translocase ABCB1, sequence (P08183 whole entry): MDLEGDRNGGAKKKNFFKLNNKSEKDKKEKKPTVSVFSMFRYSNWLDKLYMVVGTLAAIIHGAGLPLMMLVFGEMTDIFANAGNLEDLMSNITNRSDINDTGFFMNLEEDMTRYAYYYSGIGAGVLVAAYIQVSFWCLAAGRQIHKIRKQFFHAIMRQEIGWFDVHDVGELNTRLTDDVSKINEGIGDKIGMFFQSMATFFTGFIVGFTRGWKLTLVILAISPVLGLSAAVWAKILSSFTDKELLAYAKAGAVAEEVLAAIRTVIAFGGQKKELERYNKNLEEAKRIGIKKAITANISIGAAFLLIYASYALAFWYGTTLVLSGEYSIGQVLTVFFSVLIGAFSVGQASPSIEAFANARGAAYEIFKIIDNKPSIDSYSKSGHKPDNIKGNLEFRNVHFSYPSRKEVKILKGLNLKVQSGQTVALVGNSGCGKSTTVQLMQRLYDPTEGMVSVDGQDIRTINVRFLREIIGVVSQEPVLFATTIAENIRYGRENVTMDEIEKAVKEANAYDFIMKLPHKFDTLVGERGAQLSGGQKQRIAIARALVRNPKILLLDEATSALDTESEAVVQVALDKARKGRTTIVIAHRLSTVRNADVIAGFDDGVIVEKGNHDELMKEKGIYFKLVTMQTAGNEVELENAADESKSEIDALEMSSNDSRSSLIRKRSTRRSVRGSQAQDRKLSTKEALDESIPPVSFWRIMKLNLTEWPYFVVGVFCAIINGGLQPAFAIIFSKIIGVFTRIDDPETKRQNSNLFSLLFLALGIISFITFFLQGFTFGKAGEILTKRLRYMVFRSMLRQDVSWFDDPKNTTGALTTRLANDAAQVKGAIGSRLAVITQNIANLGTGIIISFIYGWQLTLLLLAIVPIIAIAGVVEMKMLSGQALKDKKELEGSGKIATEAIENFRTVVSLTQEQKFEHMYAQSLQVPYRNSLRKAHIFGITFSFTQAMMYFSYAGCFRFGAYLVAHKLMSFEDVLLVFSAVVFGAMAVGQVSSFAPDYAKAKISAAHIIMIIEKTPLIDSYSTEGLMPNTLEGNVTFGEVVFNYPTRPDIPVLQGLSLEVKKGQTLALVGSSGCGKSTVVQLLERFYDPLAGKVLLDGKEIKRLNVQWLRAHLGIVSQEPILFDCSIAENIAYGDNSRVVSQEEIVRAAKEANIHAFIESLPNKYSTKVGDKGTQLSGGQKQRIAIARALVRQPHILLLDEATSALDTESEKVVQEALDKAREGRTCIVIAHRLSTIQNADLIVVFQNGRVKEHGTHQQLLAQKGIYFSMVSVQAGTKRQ

[9] = target: T2, Proteasome subunit beta type-9 (Homo sapiens, UniProt P28065); assay: Inhibition of purified human 20S immunoproteasome beta1 subunit using Ac-Pro-Ala-Leu-AMC as substrate pretreated for 1 hr followed by substrate addition and measured at 1 min interval by fluorescence assay
T2 sequence (P28065 whole entry): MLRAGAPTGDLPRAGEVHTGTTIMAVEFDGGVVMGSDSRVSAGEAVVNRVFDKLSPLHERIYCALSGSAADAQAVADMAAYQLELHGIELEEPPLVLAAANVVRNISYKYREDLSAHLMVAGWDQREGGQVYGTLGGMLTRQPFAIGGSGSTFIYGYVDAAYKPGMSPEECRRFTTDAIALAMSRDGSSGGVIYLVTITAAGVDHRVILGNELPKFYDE

[10] = Potency index, ratio of carfilzomib IC50 to test compound IC50 for human RPMI8226/Cfzr cells; assay type: functional
[11] = Stability in Sprague-Dawley rat liver homogenate at 1 uM measured up to 20 mins by LC-MS/MS analysis
NCI-H727 [12] = assay: Potency index, ratio of carfilzomib IC50 to test compound IC50 for human NCI-H727 cells; assay type: functional
[13] = Half life in patient with relapsed and refractory multiple myeloma; assay type: ADME; settings: human, in vivo

With `CC(C)C[C@@H](C=O)NC(=O)[C@H](CC(C)C)NC(=O)[C@H](CC(C)C)NC(=O)OCc1ccccc1` [MG-132] (Cbz-Leu-Leu-Leu-aldehyde) the “Ratio IC50” value [1] was 2, the IC50 (NCI-H23) was 480 nM and the IC50 (NCI-H727 [2]) was 980 nM.

In the case of `CC(=O)N[C@@H](CSC(=O)[C@]1([C@@H](O)C(C)C)NC(=O)[C@H](C)[C@@H]1O)C(=O)O` [LACTACYSTIN], the “Ratio IC50” value [1] is reported as greater than 19, the IC50 (NCI-H23) is reported as 5230 nM and the IC50 (NCI-H727 [2]) is reported as greater than 100000 nM.

For `CC[C@H](C)[C@H](NC(=O)[C@H]([C@@H](C)CC)N(C)C(C)=O)C(=O)N[C@H](C(=O)N[C@@H](CC(C)C)C(=O)[C@@]1(C)CO1)[C@@H](C)O` [EPOXOMYCIN], the IC50 [3] was 541 nM, the “Ratio IC50” value [4] was 49.2 and the IC50 (RPMI-8226) was 11 nM.

`COC[C@]1(C(=O)[C@H](CC(C)C)NC(=O)[C@H](Cc2ccccc2)NC(=O)[C@H](CC(C)C)NC(=O)[C@H](CCc2ccccc2)NC(=O)CN2CCOCC2)CO1` gave an IC50 [5] greater than 1000 nM.

Work on `COCCOCOC[C@]1(C(=O)[C@H](CC(C)C)NC(=O)[C@H](Cc2ccccc2)NC(=O)[C@H](CC(C)C)NC(=O)[C@H](CCc2ccccc2)NC(=O)CN2CCOCC2)CO1` yielded an IC50 [5] greater than 1000 nM.

With `CC(C)C[C@H](NC(=O)[C@H](Cc1ccccc1)NC(=O)c1cnccn1)B(O)O` [BORTEZOMIB] the “Ratio IC50” value [1] was 2.5, the IC50 (NCI-H23) was 10 nM and the IC50 (NCI-H727 [2]) was 25 nM.

With `CCCCCCC(=O)N[C@@H](CO)C(=O)N[C@@H](CC(C)C)C(=O)[C@@]1(COCOCCOC)CO1` the Activity (Homo sapiens [6]) was “Active”, the IC50 [3] was 3410 nM and the “Ratio IC50” value [1] was 1.3. For the same compound, the “Ratio IC50” value [4] was 1.6, the Activity (Homo sapiens [7]) was “Active” and the IC50 (NCI-H23) was 3400 nM. The IC50 (NCI-H727 [2]) was 4490 nM and the IC50 (RPMI-8226) was 2080 nM.

With `COCOC[C@]1(C(=O)[C@H](CC(C)C)NC(=O)[C@H](Cc2ccccc2)NC(=O)[C@H](CC(C)C)NC(=O)[C@H](CCc2ccccc2)NC(=O)CN2CCOCC2)CO1` the IC50 [5] was greater than 1000 nM.

With `CC(C)(C)OC(=O)N[C@@H](CC(=O)OCc1ccccc1)C(=O)N[C@@H](CCCCNC(=O)OCc1ccccc1)C(=O)OC(C)(C)C` [REVERSIN 121] (Boc-Asp(OBn)-Lys(Cbz)-OtBu) the “inhibition (INH)” value [8] was “Active”.

For `CCCCCCC(=O)N[C@@H](C)C(=O)N[C@@H](CC(C)C)C(=O)[C@@]1(CO[Si](C)(C)C(C)(C)C)CO1`, the Activity (Homo sapiens [6]) was “Active”, the IC50 [3] was 2140 to 3720 nM and the “Ratio IC50” value [1] was 1.5. For the same compound, the IC50 [9] was 140 nM, the IC50 [5] was greater than 10000 nM and the “Ratio IC50” value [4] was 1.7. The Activity (Homo sapiens [7]) was “Active”, the IC50 (NCI-H23) was 3370 nM and the IC50 (NCI-H727 [2]) was 5210 nM. For the same compound, the IC50 (RPMI-8226) was 2140 nM.

In the case of `CC(C)C[C@H](NC(=O)[C@H](CCc1ccccc1)NC(=O)CN1CCOCC1)C(=O)N[C@@H](Cc1ccccc1)C(=O)N[C@@H](CC(C)C)C(=O)[C@@]1(CO)CO1`, the IC50 [3] is reported as 106 nM, the IC50 [9] is reported as 743 nM and the “Ratio IC50” value [10] is reported as 3. The Stability [11] was “Stable”, the “Ratio IC50” value (NCI-H727 [12]) was 10 and the IC50 [5] was 2.1 nM. The IC50 (NCI-H23) was 29.4 nM and the IC50 (NCI-H727 [2]) was 61 nM.

With `CC(C)C[C@H](NC(=O)[C@H](CCc1ccccc1)NC(=O)CN1CCOCC1)C(=O)N[C@@H](Cc1ccccc1)C(=O)N[C@@H](CC(C)C)C(=O)[C@@]1(C)CO1` [CARFILZOMIB] the IC50 [3] was 269 to 270 nM, the half-life [13] was less than 1 h and the Stability [11] was “Stable”. The IC50 (NCI-H23) was 18 to 18.3 nM, the IC50 (NCI-H727 [2]) was 610 to 611 nM and the IC50 (RPMI-8226) was 7 nM.

With `CC(C)C[C@H](NC(=O)[C@H](CCc1ccccc1)NC(=O)CN1CCOCC1)C(=O)N[C@@H](Cc1ccccc1)C(=O)N[C@@H](CC(C)C)C(=O)[C@@]1(CO[Si](c2ccccc2)(c2ccccc2)C(C)(C)C)CO1` the IC50 [5] was 112 nM, the IC50 (NCI-H23) was greater than 10000 nM and the IC50 (NCI-H727 [2]) was greater than 10000 nM.

In the case of `CC(C)C[C@H](NC(=O)[C@H](CCc1ccccc1)NC(=O)CN1CCOCC1)C(=O)N[C@@H](Cc1ccccc1)C(=O)N[C@@H](CC(C)C)C(=O)[C@@]1(COS(C)(=O)=O)CO1`, the IC50 [5] is reported as 8 nM, the IC50 (NCI-H23) is reported as 311 nM and the IC50 (NCI-H727 [2]) is reported as 834 nM.

Compound `CCCCCCC(=O)N[C@@H](C)C(=O)N[C@@H](CC(C)C)C(=O)[C@@]1(CO)CO1` has an IC50 [3] of 310 nM, an IC50 [9] of 36 nM and an IC50 [5] of 1700 nM. It also gave an IC50 (NCI-H23) of 580 nM and an IC50 (NCI-H727 [2]) of 690 nM.
